Bioassay records: PubChem, Columbia University Molecular Screening Center
Insulin prom act – TRM-6 insulin promoter activation | TRM-6 cells (human fetal islet line), insulin promoter eGFP reporter, imaging; plate-scaled: unstimulated 0, stimulated control 100 | activation, % at 2 µM | 130,000 tested, 0.81% active;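 active means activation at 2 µM above a set limit, confirmed on inspection of the cell images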;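 further: share of cells whose green reporter signal exceeds an intensity cutoff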
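Test system: TRM-6 insulin promoter–eGFP reporter cells / Quantity: 1,000 cells per well / Reagent: tamoxifen inducer, 0.75 µM, in seeding medium / Compound dosing: 2 µM final, single concentration / Schedule: overnight tamoxifen, then two-day compound incubation at 37 °C / Measured by: automated fluorescence imaging of paraformaldehyde-fixed, Hoechst-counterstained cells, green channel / Read-out: percent activation from GFP-positive cell fraction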
* marks the source's active call; other numbers are inactive results. Shown is part of a subset that was picked to be rich in hits.

SMILES | Insulin prom act
CCCCn1c(=O)c(CCC(=O)OCC(=O)NCc2ccc(OC)c(OC)c2)nc2ccccc21 | -82
CCC(/C=N/NC(=O)CCCCC(=O)N/N=C/C(CC)CC)CC | 8
CCc1ccc(C(=O)COC(=O)c2ccc(-c3nnc(-c4ccccc4)o3)cc2)cc1 | -7
COc1ccc(-c2onc3ccc(Cl)cc23)cc1OC | 5
C[C@@H](C(=O)NCc1ccc(S(C)(=O)=O)cc1)[C@@H]1C[C@@]1(C)[C@@H](NC(=O)OCc1ccccc1)c1ccccc1 | 0
Cn1nnnc1SCC(=O)Nc1ccccn1 | 93*
CCOc1ccc(C(=O)Nc2cc(NC(=O)c3ccc(OCC)c(Cl)c3)cc(C(=O)O)c2)cc1Cl | -6
Cc1nc(NC(=O)COc2ccccc2)sc1C(=O)Nc1ccccc1 | 4
CC(C)(C)C(=O)c1cn(CC(=O)NCc2ccc3c(c2)OCO3)c2ccccc12 | 7
O=C(CSc1nc2ccccc2s1)N/N=C/c1ccc(C(=O)O)cc1 | 161*
Cc1nc2nc[nH]n2c(=O)c1NC(=O)c1c(-c2ccccc2Cl)noc1C | 3
Cc1cccc2cc3c(N)c(C(=O)N4CCc5ccccc54)sc3nc12 | 233*
NC(=O)C1CCN(C2CC(=O)NC2=O)CC1 (configuration not stated) | 9
CCCNc1cc(C)c(C#N)c2nc3ccccc3n12 | 381
CN1CCC(Oc2ccccc2Sc2ccccc2)CC1 | 0
COc1ccc(CCn2c(N3CCOCC3)nc3c2c(=O)[nH]c(=O)n3C)cc1 | 100*
S=C(c1ccc(-c2ccc(Cl)cc2)o1)N1CCCCC1 | 7
CCc1c(C)c(C#N)c2nc3ccccc3n2c1NCC1CCCO1 (configuration not stated) | 79*
Cc1c(C(=O)NN)nn(-c2ccc(Cl)cc2)c(=O)c1C#N | 0
O=C(CSc1nc2ccccc2s1)NNC(=S)Nc1ccccc1 | -3
CCC(CC)C(=O)Nc1cc(C)cc(C)c1 | -9
Cc1ncc([N+](=O)[O-])n1CCOC(=O)Nc1ccc(Cl)c(Cl)c1 | 0
O=C(NNc1cccc(Cl)n1)c1ccc(Cl)cc1Cl | 9
Cc1cc(N2C(=O)C=CC2=O)c([N+](=O)[O-])cc1C | 163
O=c1oc2ccccc2cc1-c1ccc(O)cc1O | -7
SMILES | Insulin prom act
Cc1ccc(/C=C2\SC(=S)N(Cc3ccccc3)C2=O)o1 | -10
C=CCn1c(CCNC(=O)c2cccs2)nnc1SCC(=O)Nc1cccc(Cl)c1C | 4
CCOC(=O)c1nc(-c2ccc(OC)c(OC)c2)cnc1C#N | 8
COc1ccc(/C=C2\SC(=O)NC2=S)cc1OC | 9
CC(=O)c1ccccc1NCC(=O)Nc1ccc(C)cc1 | 5
Cc1cc(N2C(=O)CC(C(C)c3ccccc3)C2=O)no1 (configuration not stated) | 3
O=C(CNC(=O)c1ccccc1Cl)N/N=C/C=C/c1ccccc1 | 7
COc1ccc(/C=C2/C(=O)N(c3nc4ccccc4s3)N=C2CSc2ccc(Cl)cc2)cc1 | -7
Cc1nnc(SCc2c(Cl)cccc2[N+](=O)[O-])s1 | 10
Cc1csc(NC(=O)C2CCCN(S(=O)(=O)c3ccc(Br)s3)C2)n1 (configuration not stated) | -7
Cc1ccc(S(=O)(=O)N2CCC(C(=O)NCc3ccccc3Cl)CC2)cc1 | 91*
CSc1nnc(N(CCC#N)CCC#N)s1 | 0
CCOC(=O)CNC(=S)N(Cc1ccc(C)cc1)Cc1ccc(C)o1 | 3
O=C(CCCSc1nc2ccccc2[nH]1)N1CCN(c2ccc([N+](=O)[O-])cc2)CC1 | 5
CCOc1cc2[nH]c(=O)n(CC3CCC(C(=O)NCCCOC)CC3)c(=O)c2cc1OCC (configuration not stated) | 171*
O=C(NCc1ccco1)c1cnn2c(C(F)F)cc(-c3ccccc3)nc12 | -10
CC1CCc2c(sc(N)c2C(=O)OC(C)C)C1 (configuration not stated) | -7
N#CCCn1c(SCC(=O)Nc2ccc(N3CCOCC3)cc2)nc2ccccc21 | 8
CC(C)CNc1cc(Cl)c(S(=O)(=O)NCC(C)C)cc1C(=O)O | 0
O=[N+]([O-])c1cc(CN2CCN(c3ccccc3)CC2)c(O)c2ncccc12 | 330*
Cc1ccc(N(C(=O)Cn2nnc3ccccc32)C(C(=O)NCc2ccco2)c2ccc(C)o2)cc1 (configuration not stated) | -8
CCn1c(SCC(=O)Nc2cc(C)on2)nnc1-c1cccs1 | -7
CCCSc1cc(N2CCOCC2)nc(-c2ccccc2Cl)n1 | -8
COC(=O)C(C(=O)OC)C(C[N+](=O)[O-])c1ccc(O)c(OC)c1 (configuration not stated) | 0
CCOC(=O)C(=O)NC(C)CCc1ccccc1 (configuration not stated) | -7
SMILES | Insulin prom act
Cc1onc(-c2ccccc2Cl)c1C(=O)N1CCN=C1SCc1cccnc1 | -73
C=CCN1C(=O)/C(=C/c2ccc(N(C)C)cc2)S/C1=N\c1nnc(CC)s1 | 163*
Cc1nnc(NC(=O)CSc2ncnc3c2cnn3-c2ccccc2C)s1 | 147*
OCc1nc2ccccc2n1CCCOc1ccc(Br)cc1 | -12
CC(NC(=O)c1ccc(C23CC4CC(CC(C4)C2)C3)cc1)C(=O)O (configuration not stated) | -7
O=C(C[n+]1cccc(CNC(=O)c2ccc(OC(F)F)cc2)c1)c1ccccc1 | 341*
